In brackets after ≈: the same amount, converted by molar mass.
Test system: Mycobacterium tuberculosis
Assay: Antimycobacterial activity against multidrug-resistant Mycobacterium tuberculosis clinical isolate after 5 days by tetrazolium microplate assay
Format: functional
Conditions: 120 h
Outline: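 Tetrazolium microplate assay run in 7H9GC broth. DMSO stocks (4 mg/mL) were diluted to final 0.4–25 µg/mL. Isoniazid (0.125–32 µg/mL) and rifampin (0.063–16 µg/mL) were positive controls; inoculum-only and DMSO controls were included. Plates were incubated 5 days at 37 °C, then an MTT-Tween 80 mix was added and incubation continued 24 h at 37 °C. Run in triplicate. MIC = lowest concentration preventing the yellow-to-purple colour change.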

| Structure (SMILES) | MIC [µg/mL] |
| --- | --- |
| COc1cccc(C(=O)NNC(=O)c2ccc3[nH]c(-c4ccc([N+](=O)[O-])o4)nc3c2)c1 | 25 (≈ 59.3 µM) |
| COc1cc(C(=O)NNC(=O)c2ccc3[nH]c(-c4ccc([N+](=O)[O-])s4)nc3c2)cc(OC)c1OC | > 25 |
| COc1cccc(C(=O)NNC(=O)c2ccc3[nH]c(-c4ccc([N+](=O)[O-])s4)nc3c2)c1 | 25 (≈ 57.2 µM) |
| O=CNNC(=O)c1ccc2[nH]c(-c3ccc([N+](=O)[O-])o3)nc2c1 | > 25 |
| O=C(NNC(=O)c1ccc2[nH]c(-c3ccc([N+](=O)[O-])o3)nc2c1)c1ccccc1 | 6.25 (≈ 16 µM) |
| O=C(NNC(=O)c1cc2ccccc2cc1O)c1ccc2[nH]c(-c3ccc([N+](=O)[O-])s3)nc2c1 | > 25 |
| COc1ccc(C(=O)NNC(=O)c2ccc3[nH]c(-c4ccc([N+](=O)[O-])o4)nc3c2)cc1OC | 25 (≈ 55.4 µM) |
| CO[C@H]1/C=C/O[C@@]2(C)Oc3c(C)c(O)c4c(O)c(c(/C=N/N5CCN(C)CC5)c(O)c4c3C2=O)NC(=O)/C(C)=C\C=C\[C@H](C)[C@H](O)[C@@H](C)[C@@H](O)[C@@H](C)[C@H](OC(C)=O)[C@@H]1C [RIFAMPIN] | 2 (≈ 2.43 µM) |
| COc1cc(C(=O)NNC(=O)c2ccc3[nH]c(-c4ccc([N+](=O)[O-])o4)nc3c2)cc(OC)c1OC | 25 (≈ 51.9 µM) |
| O=C(O)c1ccc2[nH]c(-c3ccc([N+](=O)[O-])o3)nc2c1 | > 25 |
| O=C(NNC(=O)c1ccc2[nH]c(-c3ccc([N+](=O)[O-])o3)nc2c1)c1cccc(Oc2ccccc2)c1 | 25 (≈ 51.7 µM) |
| NNC(=O)c1ccncc1 [ISONIAZID] | 4 (≈ 29.2 µM) |

Source: ChEMBL document CHEMBL1681759, “Synthesis and biological evaluation of benzimidazole-5-carbohydrazide derivatives as antimalarial, cytotoxic and antitubercular agents” (Bioorg Med Chem, 2011)
